Measured values collected from several papers.
Lines come from different studies, so protocols differ.
Target: Serine/threonine-protein kinase PLK1 (PLK1, Homo sapiens, UniProt P53350)

Cc1ccc(NC(=O)c2ccnc(C(F)(F)F)c2)cc1-c1cc(OCCO)nc(N2CCOCC2)c1 — remaining binding (binding; 1 µM): 94%
CCCCC(=O)Nc1ccc(-c2ccc3ncn(CCC)c(=O)c3c2)cn1 — remaining binding (binding, competition with immobilised ligand; 0.5 µM): 100%
C1=C/COCc2cc(ccc2OCCN2CCCC2)Nc2nccc(n2)-c2cccc(c2)COC/1 — remaining binding (binding; 0.1 µM): 100%
CC#CC(=O)N1CCC[C@H]1c1nc(-c2ccc(C(=O)Nc3ccccn3)cc2)c2c(N)nccn12 — inhibition (enzyme activity, inhibitor; 1 µM): 36%
COc1ccc2[nH]c3c4[nH]c5ccc(OC)cc5c4c4c(c3c2c1)C(=O)NC4=O — remaining binding (binding; 1 µM): 90%
COc1ccc2oc(-c3ccc4nc(N)oc4c3)c/c(=N\c3ccccc3NC(=O)CCN)c2c1 — remaining binding (binding; 1 µM): 98%
C=CC(=O)N1CCC([C@@H]2CCNc3c(C(N)=O)c(-c4ccc(Oc5ccccc5)cc4)nn32)CC1 — inhibition (enzyme activity, inhibitor; 1 µM): 31%
N#Cc1ccc(NC(=O)Nc2ccccc2)cc1 — remaining binding (cell-free assay, competition with immobilised ligand; 25 µM): 93%
